Source: ChEMBL document CHEMBL4196053, “Endoperoxide-8-aminoquinoline hybrids as dual-stage antimalarial agents with enhanced metabolic stability” (Eur J Med Chem, 2018)
The source made the active and inactive calls. No cut-off for these calls is given here.

Experiments:
Plasmodium falciparum = test: Antiplasmodial activity against chloroquine resistant Plasmodium falciparum W2 erythrocytic ring stage after 48 hrs using hypoxanthine by flow cytometric analysis; type: functional, organism-based; conditions: W2, 48 h
How it was run: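 Ring-stage W2 P. falciparum synchronized with 5% sorbitol, about 1% parasitemia in human erythrocytes. Cells fixed in 2% formaldehyde, stained with 1 nM YOYO-1, infected cells counted by flow cytometry. IC50 taken against untreated controls; two experiments, four replicates each.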

[1] = Intrinsic clearance in rat liver microsomes assessed per mg protein at […] in presence of NADPH by HPLC analysis; type: ADME, microsome; conditions: read-out: CLH
Plasmodium berghei [2] = test: Antiplasmodial activity against luciferase expressing Plasmodium berghei sporozoites infected in human HuH7 cells at 10 uM preincubated for 1 hr followed by parasite infection measured after 48 hrs by bioluminescence analysis relative to control; type: functional
How it was run: (§1)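 Huh-7 hepatoma cells (1.0 × 10^4/well) seeded the day before. Compound-containing medium added about 1 h before infection with fresh firefly luciferase-expressing P. berghei sporozoites from Anopheles stephensi salivary glands, then spun 1700 g for 5 min. DMSO vehicle in controls. Parasite load read by bioluminescence 48 h post-infection. Initial screen at fixed concentrations; EC50 from nonlinear regression of normalized dose-response data.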

[3] = Half life in rat liver microsomes at […] in presence of NADPH by HPLC analysis; type: ADME, microsome
Plasmodium berghei [4] = test: Antiplasmodial activity against luciferase expressing Plasmodium berghei infected in human HuH7 cells preincubated for 1 hr followed by parasite infection measured after 48 hrs by bioluminescence analysis; type: functional, organism-based; conditions: Huh-7; how it was run: as §1
[5] = Cytotoxicity against human Caco2 cells assessed as reduction in cell viability after 72 hrs by neutral red dye based assay; conditions: Caco-2 cells
How it was run: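 CaCo-2 cells grown in RPMI-1640 with 10% FBS and antibiotic-antimycotic at 37°C, 5% CO2. Exposed once confluent for 72 h to compound diluted in medium, organic solvent ≤1%. Medium then removed and cells washed with PBS.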

Plasmodium berghei [6] = test: Antiplasmodial activity against luciferase expressing Plasmodium berghei sporozoites infected in human HuH7 cells at 2 uM preincubated for 1 hr followed by parasite infection measured after 48 hrs by bioluminescence analysis relative to control; type: functional; how it was run: as §1
Huh-7 = test: Cytotoxicity against human HuH7 cells assessed as reduction in cell viability at 10 uM after 48 hrs by Alamar blue assay; type: cell-based; conditions: huh-7, 48 h
How it was run: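 Huh-7 cells seeded and infected with P. berghei sporozoites as in the liver-stage assay, with compound added about 1 h before infection and DMSO vehicle in controls. Host cell viability read by AlamarBlue fluorescence 48 h post-infection.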

[7] = Selectivity index, ratio of CC50 for human Caco2 cells to IC50 for chloroquine resistant Plasmodium falciparum W2 erythrocytic ring stage; type: toxicity; conditions: Caco-2 cells, read-out: Ratio CC50/IC50

Structure (SMILES)	EC50 (Plasmodium falciparum)	microsomal CLint [1]	Activity (Plasmodium berghei [2])	half-life [3]	EC50 (Plasmodium berghei [4])	CC50 at 72 h [5]	Activity (Plasmodium berghei [6])	Activity (Huh-7)	selectivity ratio [7]
COc1cc(NC(=O)C2CCC3(CC2)OOC2(OO3)C3CC4CC(C3)CC2C4)c2ncccc2c1-c1ccccc1 (stereo unspecified)	287 nM	33 µL/min/mg	52%	42 min	–	–	–	–	–
COc1cc(NCCCCNC(=O)C2CCC3(CC2)OOC2(OO3)C3CC4CC(C3)CC2C4)c2ncccc2c1-c1ccc(F)cc1 (stereo unspecified)	15 nM	92.4 µL/min/mg	Active	15 min	1110 nM	10200 nM	>50%	Non-Toxic	–
COc1cc(NC(C)CCCNCC2CCC3(CC2)OOC2(OO3)C3CC4CC(C3)CC2C4)c2ncccc2c1-c1ccccc1 (stereo unspecified)	92 nM	–	Active	–	–	–	Active	Toxic	–
COc1cc(NC(C)CCCNCC2CCC3(CC2)OOC2(OO3)C3CC4CC(C3)CC2C4)c2ncccc2c1-c1ccc(Cl)cc1 (stereo unspecified)	–	–	Active	–	–	13200 nM	Active	Toxic	–
COc1cc(NC(C)CCCNC(=O)C2CCC3(CC2)OOC2(OO3)C3CC4CC(C3)CC2C4)c2ncccc2c1-c1ccc(C)cc1 (stereo unspecified)	141 nM	15.9 µL/min/mg	Active	87 min	1650 nM	> 50000 nM	>50%	Non-Toxic	–
COc1cc(NC(C)CCCNCC2CCC3(CC2)OOC2(OO3)C3CC4CC(C3)CC2C4)c2ncccc2c1-c1ccsc1 (stereo unspecified)	81 nM	–	Active	–	–	–	Active	Toxic	–
COc1cc(NC(C)CCCNC(=O)C2CCC3(CC2)OOC2(OO3)C3CC4CC(C3)CC2C4)c2ncccc2c1-c1ccc(Cl)cc1 (stereo unspecified)	75 nM	10.7 µL/min/mg	Active	129 min	2810 nM	> 50000 nM	>50%	Non-Toxic	> 1000
COc1cc(NCCCCCNC(=O)C2CCC3(CC2)OOC2(OO3)C3CC4CC(C3)CC2C4)c2ncccc2c1-c1ccc(F)cc1 (stereo unspecified)	17 nM	55.4 µL/min/mg	Active	25 min	1640 nM	–	>50%	Non-Toxic	–
COc1cc(NC(C)CCCN)c2ncccc2c1-c1ccc(C)cc1 (stereo unspecified)	2350 nM	–	–	–	5430 nM	–	–	–	–
COc1cc(NC(=O)C2CCC3(CC2)OOC2(OO3)C3CC4CC(C3)CC2C4)c2ncccc2c1-c1ccc(Cl)cc1 (stereo unspecified)	4190 nM	11.1 µL/min/mg	37%	125 min	–	–	–	–	–
COc1cc(NC(C)CCCNCC2CCC3(CC2)OOC2(OO3)C3CC4CC(C3)CC2C4)c2ncccc2c1-c1ccc(C)cc1 (stereo unspecified)	176 nM	–	Active	–	–	11700 nM	Active	Toxic	–
COc1cc(NC(C)CCCNC(=O)C2CCC3(CC2)OOC2(OO3)C3CC4CC(C3)CC2C4)c2ncccc2c1-c1ccccc1 (stereo unspecified)	204 nM	33 µL/min/mg	Active	42 min	1690 nM	> 50000 nM	>50%	Non-Toxic	–
COc1cc(NC(C)CCCNCC2CCC3(CC2)OOC2(OO3)C3CC4CC(C3)CC2C4)c2ncccc2c1-c1ccc(C(F)(F)F)cc1 (stereo unspecified)	19 nM	–	62%	–	–	10300 nM	Active	Toxic	–
COc1cc(NC(C)CCCNC(=O)C2CCC3(CC2)OOC2(OO3)C3CC4CC(C3)CC2C4)c2ncccc2c1Br (stereo unspecified)	16 nM	99 µL/min/mg	Active	14 min	–	–	>50%	Toxic	–
C[C@@H]1CC[C@H]2[C@@H](C)C(=O)O[C@@H]3O[C@@]4(C)CC[C@@H]1[C@]32OO4 [ARTEMISININ]	10 nM	–	–	–	–	–	–	–	–
COc1cc(NCCCNC(=O)C2CCC3(CC2)OOC2(OO3)C3CC4CC(C3)CC2C4)c2ncccc2c1-c1ccc(F)cc1 (stereo unspecified)	15 nM	39.6 µL/min/mg	Active	35 min	2610 nM	–	>50%	Non-Toxic	–
CCOC(=O)C1CCC2(CC1)OOC1(OO2)C2CC3CC(C2)CC1C3 (stereo unspecified)	–	–	–	–	17300 nM	–	–	–	–
COc1cc(NC(C)CCCNCC2CCC3(CC2)OOC2(OO3)C3CC4CC(C3)CC2C4)c2ncccc2c1-c1ccc(F)cc1 (stereo unspecified)	99 nM	–	Active	–	–	–	Active	Toxic	–
COc1cc(NC(C)CCCNCC2CCC3(CC2)OOC2(OO3)C3CC4CC(C3)CC2C4)c2ncccc2c1-c1ccoc1 (stereo unspecified)	120 nM	–	Active	–	–	–	Active	Toxic	–
COc1cc(NC(C)CCCNC(=O)C2CCC3(CC2)OOC2(OO3)C3CC4CC(C3)CC2C4)c2ncccc2c1-c1ccoc1 (stereo unspecified)	76 nM	–	Active	–	2350 nM	> 50000 nM	>50%	Non-Toxic	> 600
COc1cc(NC(C)CCCNC(=O)C2CCC3(CC2)OOC2(OO3)C3CC4CC(C3)CC2C4)c2ncccc2c1-c1ccc(Br)cc1 (stereo unspecified)	61 nM	–	Active	–	4440 nM	> 50000 nM	>50%	Non-Toxic	> 1000
COc1cc(NC(=O)C2CCC3(CC2)OOC2(OO3)C3CC4CC(C3)CC2C4)c2ncccc2c1-c1ccc(Br)cc1 (stereo unspecified)	5670 nM	11.2 µL/min/mg	35%	124 min	–	–	–	–	–
COc1cc(NC(=O)C2CCC3(CC2)OOC2(OO3)C3CC4CC(C3)CC2C4)c2ncccc2c1-c1ccc(F)cc1 (stereo unspecified)	916 nM	23.1 µL/min/mg	–	60 min	–	–	–	–	–
